The series has as its system MS2 coat protein. The experiment in a line: apparent Kd, MS2 coat protein; higher = weaker binding; RNA-MaP array; FMN 200 µM where present. An outline of the steps: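 Designs were transcribed by stalled E. coli RNA polymerase on Illumina sequencing-chip clusters. They were titrated with SNAP-549-labelled MS2 coat protein from 0.7 or 1.5 nM, doubling to 3 µM, in 100 mM Tris-HCl pH 7.5, 80 mM KCl, 4 mM MgCl2, BSA, DTT, yeast tRNA and Tween-20, without and then with constant ligand. The apparent Kd is the median of filtered per-cluster fits after normalisation of green signal to red-channel RNA signal and control-cluster median Fmax.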

Setting [1] is: designed as: ON switch for flavin mononucleotide, no ligand.
The mark [2] stands for this setting: ligand present: flavin mononucleotide, designed as: ON switch for flavin mononucleotide.
The mark [3] stands for this setting: designed as: OFF switch for flavin mononucleotide, no ligand.
Setting [4] is: ligand present: flavin mononucleotide, designed as: OFF switch for flavin mononucleotide.

By apparent Kd is commonly meant a dissociation constant that holds for the conditions of the assay.

Regarding “AGUGUCGGCACAGGAUAUGAGAUGCCGGCAGACAUGAGGAUCACCCAUGUAAGCGAACCAGGCAGUCAGAAGGGUGAUCGACAA”, the “apparent Kd” value is, setting by setting: under setting [1], 46.8 nM; under setting [2], 24.4 nM.
Regarding “AAAUGCCUGUCGAUGCUCGACAUGAGGAUCACCCAUGUAUAGCAGGAUAUGCAGAACUGACUCGUGCAGAAGGGCUAUACCUAA”, the “apparent Kd” value was found to be 38.2 nM under setting [3] and 315 nM under setting [4].
“GGGUAAUAUCGAGGAUAUGUCUAGACACAUGAGGAUCACCCAUGUAUGUGUAUAGAAGGCGAUAUUAACAGCAUGUUACAUGGG”: the “apparent Kd” value under setting [1] was determined as 291 nM and the “apparent Kd” value under setting [2] was found to be 60.5 nM.
Consider “GGCGAGUAAGGAUAUUUUAACCUACAGACGAGUGAUGGUUAAGAGAAGGUACAUGAGGAUCACCCAUGUCAUCC”, for which the “apparent Kd” value came out at 16.2 nM under setting [3] and 19.8 nM under setting [4].
With “CGUCCACAUGAGGAUCACCCAUGUCAGGAUAUACAAAUGCCAGGUCGCGGGCCAGGCGGUAGAAGGGACGUGGC”, the “apparent Kd” value was determined as 23.1 nM under setting [3] and 18.6 nM under setting [4].
The corresponding values for “AAGACUAGAGGAUAUACAUGAGGAUCACCCAUGUAACUGUCAGGUGACUGACGGAAAUGUAGAAGGCUAGUCAA” are 16.2 nM and 37.9 nM.
The corresponding values for “CGAGUUUUUGAGAAGGCAUAUUAUAUUUAUAGUCAUGUUAACAUGAGGAUCACCCAUGUUCUCUAUGAGGAUAUCAGUUUAUCG” are 7.68 nM and 7.87 nM.
The corresponding values for “UCGAACGGAAACAAAGUCUUCGGACAUGAGGAUCACCCAUGUAAGGAUAUGCCUACUAAAAGUAGGCAGAAGGUACGCGUUCGA” are 22.1 nM and 51.1 nM.
In the case of “AAUUUACAUGAGGAUCACCCAUGUGAGGAUAUAUAUAUAUGCUUGUUAUUGCGUGUGUGUAGAAGGCGCGUGAU”, the “apparent Kd” value was 21.1 nM under setting [3] and 21 nM under setting [4].
Taken in the same sequence, the figures for “AGAGUUUCGUUGUGACCCAUUCACAUGAGGAUCACCCAUGUAGAGGAUAUAGGUCACCACGGUACCUAGAAGGCUACAGGUGUG” were 13.4 nM and 15.5 nM.
The corresponding values for “CUUAUGUGAGGAUAUGGUGUUGAUCACAGGAAAAAGAUUCUCCAGAAGGCACAUGAGGAUCACCCAUGUAGUGA” are 145 nM and 90 nM.
Taken in the same sequence, the figures for “UGUGCGUUGAUCUUCGAUCGGUGUACAUGAGGAUCACCCAUGUAGGAUAUUCAAAGACGCAGAUAGGAGAAGGACAUCGGUUUU” were 18 nM and 19.8 nM.
As to “CUCUCUCAUCGAGGAUAUCGAACUUCCACCCUUCGAGAAGGCGACAUGAGGAUCACCCAUGUAAGGAGGACACUCACUCACACA”, the “apparent Kd” value runs as follows: under setting [3], 22.6 nM; under setting [4], 20.9 nM.
Taken in the same sequence, the figures for “GGCUCGAGGGUCUCCGCGUUCACAUGAGGAUCACCCAUGUAACAGGAUAUCGGGCCAAAGGGCAGCGAGAAGGGUUACUUGGGC” were 6.43 nM and 14.6 nM.
In the case of “AGAAUAAACCAGAAGGCCGAGAUACAUGAGGAUCACCCAUGUAUACUUUGGAGGAUAUGGAUGAUUCAAGUGCGUUUCGUAGCA”, the “apparent Kd” value was determined as 3.98 nM under setting [1] and 3.36 nM under setting [2].
Taken in the same sequence, the figures for “AGAUAUAACUCAGGAUAUCAGCAUGGGUAGAUCACAUGAGGAUCACCCAUGUGCAUGUCCCGGCAUGAGAAGGGAGUAACGCAA” were 43.2 nM and 52.2 nM.
On to “ACAAGAUCAGGAUAUACAUGAGGAUCACCCAUGUUUAUCAAAAAAAGGCUUUCAUCAUGUAGAAGGGAUCUUGU”, for which the “apparent Kd” value reads like this: under setting [3], 99 nM; under setting [4], 126 nM.
“ACAGAGCCUGACAUGAGGAUCACCCAUGUUAGAUUGUUAUGUCAGGAUAUUGUCUAGCAACUAGACAAGAAGGGAUGCUCUGUG”: the “apparent Kd” value was found to be 392 nM under setting [1] and 29.8 nM under setting [2].
For “CUAUGAAGAAUAGGAUAUUCGAUCAAGAGGAUAGAAGAAGGGUUACAUGAGGAUCACCCAUGUAUGCACAUGAGGAUCCCUUAG”, the “apparent Kd” value by setting is: under setting [3], 98.4 nM; under setting [4], 107 nM.
As to “CGCGGACAAGAGAAGGCCAGACCUCGGAACCUGAGGCACCGCUAGGCAUGGAGGAUAUCUUGACAUGAGGAUCACCCAUGUACU”, the “apparent Kd” value amounted to 665 nM under setting [1] and 33.7 nM under setting [2].
Turning to “GGUACUCAAAGAGUACGGAGUCGAACAUGAGGAUCACCCAUGUAGGAUAUGCUAUUCUUGAAGUUGCAGAAGGACAUGUGCAGC”, the “apparent Kd” value by setting is: under setting [3], 10.9 nM; under setting [4], 11.1 nM.
Taken in the same sequence, the figures for “UUACUACAUGAGGAUCACCCAUGUCAGGAUAUUGUCUAUACCGUGGAAGCUGUGUCGAUAAGAAGGGACUGUAU” were 20.5 nM and 34.8 nM.
The corresponding values for “AGGGAACAUGAGGAUCACCCAUGUGAGGAUAUACAAAAGAAAAGAAAAGAAAGAAGAAGUAGAAGGUACAAGAA” are 28.2 nM and 35.5 nM.
For “GUAGCAUACCGAGGAUAUUCAGGGCGUGGAUAUACAUGAGGAUCACCCAUGUGGCGAAAGCCUAGGGAGAAGGCGGAAUGCUAC”, the “apparent Kd” value is, setting by setting: under setting [1], 23.6 nM; under setting [2], 17 nM.
Take “GGCAUGUGAGGAUAUCUGAUGUCUAACUUCGGUUAGACAUCAGAGAAGGCACAUGAGGAUCACCCAUGUCUGCC”: the “apparent Kd” value runs as follows: under setting [3], 68.4 nM; under setting [4], 79.8 nM.
“CAGAAGUCAGGAUAUGCUGCUCGUCACUUGCGUGAUGAGUAGCAGAAGGGACAUGAGGAUCACCCAUGUAAAGC”: the “apparent Kd” value by setting is: under setting [3], 53.5 nM; under setting [4], 87.1 nM.
Taken in the same sequence, the figures for “UGUCGGAGCAGAGGAUAUUACAUGAGGAUCACCCAUGUAUGAACCAAUAGCUGGAAACAGAAAUGUAAGAAGGCUGCUCCGACA” were 5.84 nM and 21.2 nM.
Taken in the same sequence, the figures for “GCCGAUUAAGUCAGGAUAUACCUAUGGAUACAUAGGUAGAAGGGACAUGAGGAUCACCCAUGUUCCUCACCGGC” were 14.8 nM and 21.8 nM.
The corresponding values for “AUCAGCUCGUGAGGAUAUACGUCACUGCUUCGGCAGUGUGGUAAGAUCACAUGAGGAUCACCCAUGUAGAAGGCACGAGCUGAU” are 21.4 nM and 471 nM.
On to “UUCAAGUCAGGAUAUCCAUAUUUCUGAUAUAACGGUACUUUGGAGAAGGGACAUGAGGAUCACCCAUGUAAUCU”, for which the “apparent Kd” value runs as follows: under setting [3], 24.5 nM; under setting [4], 28.3 nM.
Take “UACAUCGGAGGAUAUACAUGAGGAUCACCCAUGUGAGUGUAAGGGAGCGUAAGCGGGUGUAGAAGGCCGUCUUU”: the “apparent Kd” value is, setting by setting: under setting [3], 58.3 nM; under setting [4], 49.5 nM.
Taken in the same sequence, the figures for “CAGUACUGAGGAUAUACAUGAGGAUCACCCAUGUGUUCCAGCUAGGAAACUAGCAAAAGUAGAAGGUAGUACUG” were 13.7 nM and 56.5 nM.
Taken in the same sequence, the figures for “CACAAGAAAGUCGAAGGUUGAAGUAGAAGGACAAUAACAUGACAUGAGGAUCACCCAUGUGCCAUGUAGGAUAUGCUUUAAUCG” were 8.54 nM and 8.34 nM.
With “ACAUGAGGAUCACCCAUGUAUACAUAGGAUAUUGGUGAUCAGGCAUGUUUUACAGGAUAUGUCUGCGAGAAGGAUGCAAGUUGC”, the “apparent Kd” value amounted to 557 nM under setting [1] and 424 nM under setting [2].
“UUAAUGUGAGGAUAUCAGGUGUGCUAGCGUACUGGUACAUCUGAGAAGGCACAUGAGGAUCACCCAUGUUUCUU”: the “apparent Kd” value is, setting by setting: under setting [3], 32.7 nM; under setting [4], 110 nM.
Taken in the same sequence, the figures for “AAGAAGUCAGGAUAUGCUGCUCGUCACUUGCGUGAUGAGUAGCAGAAGGGACAUGAGGAUCACCCAUGUGGAGA” were 114 nM and 241 nM.

Values taken from the EternaBench riboswitch data.
